≈ marks a conversion by molar mass, not a printed value.
Key:
[1] = Chemical stability in phosphate buffered saline at pH 5 after 14 days; format: physicochemical; details: buffer, pH 5, 336 h
Outline: (§1)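 Stability in PBS (pH 3, 5 and 7.4) followed over 14 days for non-metabolic degradation.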

[2] = Chemical stability in phosphate buffered saline at pH 7.4 after 14 days; format: physicochemical; details: buffer, pH 7.4, 336 h; outline: as §1
[3] = Chemical stability in dimethyl sulfoxide at pH 7.4 after 14 days; format: physicochemical; details: buffer, pH 7.4, 336 h
Outline: (§2)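 DMSO stability followed over 14 days for non-metabolic degradation.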

[4] = Half life in CD1 mouse plasma by UPLC-MS analysis; format: ADME, cell-free
Outline: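 Half-life in mouse plasma measured at 37 °C.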

[5] = Permeability of the compound assessed as ratio of compound in acceptor chamber to amount of compound in donor chamber at pH 7.4 by PAMPA assay; format: ADME
[6] = Chemical stability in dimethyl sulfoxide at pH 3 after 14 days; format: physicochemical; details: buffer, pH 3, 336 h; outline: as §2
[7] = Half life in CD1 mouse liver microsomes by UPLC-MS analysis; format: ADME, Microsome; details: CD1, mouse, liver microsomes
Outline: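 CD-1 female mouse liver microsomes in 0.1 M potassium phosphate pH 7.4 with EDTA and NADPH-regenerating solutions, 37 °C, shaken. Samples at 0, 0.5, 1 and 2 h quenched with cold acetonitrile containing caffeine internal standard. UPLC–MS (SIR) read-out. Log peak-area ratio versus time gives slope; k = −2.303 × slope, t1/2 = 0.693/k.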

Mus musculus [8] = experiment: Stability of the compound in po dosed mouse blood assessed as 5-(2-cyano-6-(3,4-dichlorobenzylamino)-9H-purin-9-yl)pentanoic acid level after 1 hr; format: ADME, organism-based; details: in vivo
Outline: (§3)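 Oral gavage of compound suspensions to female Balb/c mice; blood sampled retro-orbitally at 1, 2 and 4 h (one sample per mouse) and by cardiac puncture at 48 h. Parent compound and metabolites measured by UPLC–MS; metabolite identity assigned by MS/MS against a synthesized standard.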

[9] = Permeability of the compound assessed as ratio of compound in acceptor chamber to amount of compound in donor chamber at pH 3 by PAMPA assay; format: ADME
Trypanosoma brucei = experiment: Antitrypanosomal activity against Trypanosoma brucei after 48 hrs; format: functional, organism-based
[10] = Chemical stability in dimethyl sulfoxide at pH 5 after 14 days; format: physicochemical; details: buffer, pH 5, 336 h; outline: as §2
Mus musculus [11] = experiment: Stability of the compound in po dosed mouse blood; format: ADME, organism-based; details: in vivo; outline: as §3
BJ = experiment: Cytotoxicity against human BJ cells after 72 hrs by alamar blue assay; format: cell-based
[12] = Therapeutic index, ratio of EC50 for human cells to EC50 for Trypanosoma brucei; details: human cells versus Trypanosoma brucei, read-out: Ratio EC50
Outline: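 Index = EC50 against the most sensitive mammalian line (HEK 293, Hep G2, BJ, Raji) divided by EC50 against T.b. brucei.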

HEK293 = experiment: Cytotoxicity against human HEK293 cells after 72 hrs by alamar blue assay; format: cell-based; details: hek293, 72 h
HepG2 = experiment: Cytotoxicity against human HepG2 cells after 72 hrs by alamar blue assay; format: cell-based; details: hepg2, 72 h
[13] = Permeability of the compound assessed as ratio of compound in acceptor chamber to amount of compound in donor chamber at pH 5 by PAMPA assay; format: ADME
Raji = experiment: Cytotoxicity against human Raji cells after 72 hrs by alamar blue assay; format: cell-based
[14] = Aqueous solubility of compound in deionized water; format: physicochemical
Outline: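 Aqueous solubility measured in deionized water.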

[15] = Chemical stability in phosphate buffered saline at pH 3 after 14 days; format: physicochemical; details: buffer, pH 3, 336 h; outline: as §1
[16] = Toxicity in human erythrocyte assessed as hemolysis at 10 uM after 5 hrs; format: cell-based; details: erythrocytes, read-out: Activity
Outline: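 Human erythrocytes washed three times after spinning whole blood at 1000g for 5 min. Test compound at 10 µM final, 2% hematocrit. PBS negative control; 0.4% saponin dilution series as standard. After centrifugation, supernatant absorbance read at 414 nm and % hemolysis taken from the calibration curve. Triplicate.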

[17] = Inhibition of Trypanosoma brucei cathepsin B expressed in Pichia pastoris

N#Cc1nc(NCc2ccc(Cl)c(Cl)c2)c2ncn(CCCCCO)c2n1
Stability [1]: Stable
Stability [2]: Stable
Stability [3]: Stable
half-life [4]: 38.3 h
Ratio [5]: 1900
Stability [6]: Stable
half-life [7]: 1.08 h
Stability (Mus musculus [8]): Unstable
Ratio [9]: 960
EC50 (Trypanosoma brucei): 380 nM
Stability [10]: Stable
Stability (Mus musculus [11]): Unstable
Activity (BJ): Non-toxic
selectivity ratio [12]: > 20
Activity (HEK293): Non-toxic
Activity (HepG2): Non-toxic
Ratio [13]: 1512
Activity (Raji): Non-toxic
solubility [14]: 16.1 µM (≈ 6.53 µg/mL)
Stability [15]: Stable
hemolysis at 5 h, 10 µM [16]: 0.7%

CCCCn1cnc2c(NCc3ccc(Cl)c(Cl)c3)nc(C#N)nc21
half-life [4]: 247 h
half-life [7]: 0.74 h
EC50 (Trypanosoma brucei): 500 nM
selectivity ratio [12]: > 20
solubility [14]: 0.7 µM (≈ 0.263 µg/mL)
hemolysis at 5 h, 10 µM [16]: 0.9%

N#Cc1nc(NCc2ccc(Cl)c(Cl)c2)c2ncn(CCC(=O)O)c2n1
EC50 (Trypanosoma brucei): > 25000 nM
IC50 [17]: 2600 nM
